Laboratory results from ChEMBL document CHEMBL3763111, “Identification of a diverse indole-2-carboxamides as a potent antileishmanial chemotypes” (Eur J Med Chem, 2016).

Assays:
[1] = (§1) Selectivity index, ratio of CC50 for African green monkey Vero cells to IC50 for Leishmania donovani MHOM/IN/80/Dd8 amastigotes infected in mouse J774A.1 cells; type: functional
How it was run: (§2)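 Ratio of Vero-cell MTT CC50 to IC50 against intracellular amastigotes, both measured in this work.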

[2] = Cytotoxicity against African green monkey Vero cells after 72 hrs by MTT assay; type: cell-based; details: chlorocebus sabaeus
How it was run: (§3)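 Vero or J-774A.1 cells (1 x 10^5 cells/mL) exposed to 7 concentrations starting from 400 µM for 72 h. MTT (5 mg/mL stock) then added for 2 h at 37°C. Formazan dissolved in DMSO; absorbance read at 544 nm. CC50 estimated per Huber & Koella; mean ± SD of two independent assays in duplicate.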

[3] = Cytotoxicity against mouse J774A.1 cells after 72 hrs by MTT assay; type: cell-based, J774.A1; how it was run: as §3
[4] = system: Leishmania donovani; experiment: Antileishmanial activity against Leishmania donovani MHOM/IN/80/Dd8 amastigotes infected in mouse J774A.1 cells incubated for 72 hrs by luminometric analysis; type: functional, organism-based; details: MHOM/IN/80/Dd8, J774.A1, 72 h
How it was run: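 Macrophages seeded at 4 x 10^4/mL in RPMI-1640 with 10% FCS for 24 h, then infected with stationary-phase promastigotes (4 x 10^5/mL) for 24 h. Free parasites washed off. Compounds added as 7-point two-fold dilutions from 40 µM; 72 h at 37°C. Read-out was Steady Glo luminescence. IC50 from four-parameter Hill fit; two independent assays in duplicate.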

[5] = system: Leishmania donovani; experiment: Potency index, ratio of IC50 for miltefosine to IC50 for test compound against Leishmania donovani MHOM/IN/80/Dd8 amastigotes infected in mouse J774A.1 cells; type: functional
[6] = system: Leishmania donovani; experiment: Antileishmanial activity against amastigote stage of Leishmania donovani MHOM/IN/80/Dd8 infected in golden hamster at 30 mg/kg, po administered for 5 days measured on day 7 of last dose by Geimsa staining method; type: functional; details: MHOM/IN/80/Dd8, po
How it was run: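 Golden hamsters (inbred, either sex, 40–45 g) were infected intracardially with 1x 10^7 L. donovani amastigotes. Spleen biopsy at day 15; animals with +1 infection (5–10 amastigotes/100 spleen cell nuclei) were used, 5–6 per group. Dosing started 2 days after biopsy and ran 5 consecutive days. Day-7 post-treatment splenic amastigotes were counted by Giemsa stain; percent inhibition was computed against initial and untreated-control counts.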

[7] = system: Syrian golden hamster; experiment: Toxicity in golden hamster infected with amastigote stage of Leishmania donovani MHOM/IN/80/Dd8 assessed as abnormality in behaviour at 50 mg/kg/day, ip administered for 5 days; type: organism-based, Mesocricetus auratus; details: in vivo, 120 h
[8] = Mean residence time in Sprague-Dawley rat at 50 mg/kg administered as single dose via oral gavage by RP-HPLC analysis; type: ADME, organism-based; details: in vivo
How it was run: (§4)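 Single 50 mg/kg oral gavage dose to conscious male Sprague-Dawley rats (250 ± 25 g) after a 12–16 h overnight fast. Blood drawn at 0.5–48 h; serum separated and held at -80°C. Quantified by isocratic RP-HPLC (C18; 0.01M ammonium acetate/acetonitrile 35:65), LLOQ 25 ng/ml. Three rats; parameters derived noncompartmentally from mean serum concentrations.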

[9] = Cmax in Sprague-Dawley rat at 50 mg/kg administered as single dose via oral gavage after 0.5 to 48 hrs by RP-HPLC analysis; type: ADME, organism-based; design: dose 50 mg/kg, route oral; details: in vivo; how it was run: as §4
[10] = system: Leishmania donovani; experiment: Antileishmanial activity against promastigote stage of Leishmania donovani MHOM/IN/80/Dd8 assessed as apoptotic cells at IC50 after 72 hrs by annexin V-FITC/propidium iodide double staining-based flow cytometric analysis; type: functional
[11] = Cmax in Sprague-Dawley rat at 5 mg/kg, iv after 0.083 to 48 hrs by RP-HPLC analysis; type: ADME, organism-based; design: dose 5 mg/kg, route intravenous; details: in vivo
How it was run: (§5)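 Male Sprague-Dawley rats (250 ± 25 g), conscious, given a single 5 mg/kg dose into the femoral vein. The dose was a 10 mg/ml solution in DMSO/ethanol/tween 80/propylene glycol (10:20:2:48) with normal saline. Blood taken 0.083–48 h; serum read by isocratic RP-HPLC (C18, ammonium acetate 0.01M:acetonitrile 35:65), LLOQ 25 ng/ml. n=3; noncompartmental analysis.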

[12] = Clearance in Sprague-Dawley rat at 50 mg/kg administered as single dose via oral gavage after 0.5 to 48 hrs by RP-HPLC analysis; type: ADME, organism-based; details: in vivo; how it was run: as §4
[13] = system: Rattus norvegicus; experiment: Volume of distribution at steady state in Sprague-Dawley rat at 50 mg/kg administered as single dose via oral gavage after 0.5 to 48 hrs by RP-HPLC analysis; type: ADME, organism-based; details: in vivo; how it was run: as §4
[14] = Tmax in Sprague-Dawley rat at 5 mg/kg, iv by RP-HPLC analysis; type: ADME, organism-based; details: in vivo; how it was run: as §5
[15] = Clearance in Sprague-Dawley rat at 5 mg/kg, iv after 0.083 to 48 hrs by RP-HPLC analysis; type: ADME, organism-based; details: in vivo; how it was run: as §5
[16] = AUC(last) in Sprague-Dawley rat at 50 mg/kg administered as single dose via oral gavage after 0.5 to 48 hrs by RP-HPLC analysis; type: ADME, organism-based; design: dose 50 mg/kg, time 0 - last, route oral; details: in vivo; how it was run: as §4
[17] = Oral availability in Sprague-Dawley rat at 50 mg/kg via gavage after 0.5 to 48 hrs by RP-HPLC analysis; type: ADME, organism-based; details: in vivo; how it was run: as §4
[18] = Volume of distribution at steady state in Sprague-Dawley rat at 5 mg/kg, iv after 0.083 to 48 hrs by RP-HPLC analysis; type: ADME, organism-based; details: in vivo, read-out: Vdss; how it was run: as §5
[19] = system: Leishmania donovani; experiment: Antileishmanial activity against promastigote stage of Leishmania donovani MHOM/IN/80/Dd8 assessed as apoptotic cells at IC50 after 12 hrs by annexin V-FITC/propidium iodide double staining-based flow cytometric analysis; type: functional
[20] = system: Leishmania donovani; experiment: Antileishmanial activity against promastigote stage of Leishmania donovani MHOM/IN/80/Dd8 assessed as apoptotic cells at IC50 after 48 hrs by annexin V-FITC/propidium iodide double staining-based flow cytometric analysis; type: functional
[21] = system: Leishmania donovani; experiment: Antileishmanial activity against amastigote stage of Leishmania donovani MHOM/IN/80/Dd8 infected in golden hamster at 50 mg/kg/day, ip administered for 5 days measured on day 7 of last dose by Geimsa staining method; type: functional; details: MHOM/IN/80/Dd8, ip
How it was run: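 Inbred golden hamsters (40–45 g) infected intracardially with 1x10^7 amastigotes; only animals with +1 infection at 15-day spleen biopsy used. Five to six per group. Aqueous compound given ip at 50 mg/kg/day for 5 days, starting 2 days after biopsy. Splenic biopsy on day 7 after last dose, Giemsa-stained. Percent inhibition by formula relative to initial and untreated-control counts; pooled from at least two experiments.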

[22] = AUC(last) in Sprague-Dawley rat at 5 mg/kg, iv after 0.083 to 48 hrs by RP-HPLC analysis; type: ADME, organism-based; design: dose 5 mg/kg, route intravenous, time 0 - last; details: in vivo; how it was run: as §5
[23] = system: Leishmania donovani; experiment: Antileishmanial activity against promastigote stage of Leishmania donovani MHOM/IN/80/Dd8 assessed as apoptotic cells at IC50 after 24 hrs by annexin V-FITC/propidium iodide double staining-based flow cytometric analysis; type: functional
[24] = Mean residence time in Sprague-Dawley rat at 5 mg/kg, iv by RP-HPLC analysis; type: ADME, organism-based; details: in vivo; how it was run: as §5
[25] = Tmax in Sprague-Dawley rat at 50 mg/kg administered as single dose via oral gavage by RP-HPLC analysis; type: ADME, organism-based; details: in vivo; how it was run: as §4
[26] = system: Vero; experiment: as §1; type: functional; how it was run: as §2
[27] = system: Leishmania donovani; experiment: Antileishmanial activity against amastigote stage of Leishmania donovani MHOM/IN/80/Dd8 infected in golden hamster at 40 mg/kg, ip administered for 5 days measured on day 7 of last dose by Geimsa staining method; type: functional, organism-based

IC50 [4] [µM] | Compound | Ratio CC50/IC50 [1] | CC50 at 72 h [2] [µM] | CC50 at 72 h [3] [µM] | other results
1.9 | COc1cccc(CNC(=O)CN(C(=O)c2cc3ccccc3[nH]2)C(C(=O)NC(C)(C)C)c2ccc(Cl)cc2)c1 (stereo not given) | >210 | > 400 | 42.5 | 
10.9 | CC(C)(C)NC(=O)C(c1ccc(Cl)cc1)N(CC(=O)NCc1ccc(Cl)cc1)C(=O)c1cc2ccccc2[nH]1 (stereo not given) | >36 | > 400 | 143 | 
2.1 | CC(C)(C)NC(=O)C(c1ccc(Cl)cc1)N(CC(=O)NCCCN1CCOCC1)C(=O)c1cc2ccccc2[nH]1 (stereo not given) | 101 | 212 | 198 | Ratio IC50 [5]: 4
6.4 | CC(C)(C)NC(=O)C(c1ccc(Cl)cc1)N(CC(=O)NCc1ccncc1)C(=O)c1cc2ccccc2[nH]1 (stereo not given) | >62 | > 400 | 129 | 
6.3 | COc1cc(C(C(=O)NC(C)(C)C)N(CC(=O)NCc2ccc(Cl)c(Cl)c2)C(=O)c2cc3ccccc3[nH]2)cc(OC)c1OC (stereo not given) | 11 | 72.9 | 61.4 | 
7.5 | CC(C)(C)NC(=O)C(c1ccc(Cl)cc1)N(CC(=O)NCc1ccc(Cl)c(Cl)c1)C(=O)c1cc2ccccc2[nH]1 (stereo not given) | 7 | 52.2 | 19.2 | 
1.4 | COc1ccc(C(C(=O)NC(C)(C)C)N(CC(=O)NCc2ccncc2)C(=O)c2cc3ccccc3[nH]2)cc1 (stereo not given) | 78 | 109 | 47.9 | 
14.5 | COc1ccc(CNC(=O)CN(C(=O)c2ccc[nH]2)C(C(=O)NC(C)(C)C)c2cc(OC)c(OC)c(OC)c2)cc1 (stereo not given) | 5 | 73 | 62.4 | 
> 40 | COc1cc(C(C(=O)NC(C)(C)C)N(CC(=O)NCc2ccccc2)C(=O)c2cc3ccccc3[nH]2)cc(OC)c1OC (stereo not given) | <4 | 176 | 66.8 | 
> 40 | CC(C)(C)NC(=O)C(c1ccc(Cl)cc1)N(CC(=O)NCCO)C(=O)c1cc2ccccc2[nH]1 (stereo not given) | <5 | 226 | 239 | 
7.5 | COc1ccc(C(C(=O)NC(C)(C)C)N(CC(=O)NCc2ccc(Cl)cc2)C(=O)c2cc3ccccc3[nH]2)cc1 (stereo not given) | 53 | 400 | 123 | 
1.2 | COc1ccc(CNC(=O)CN(C(=O)c2cc3ccccc3[nH]2)C(C(=O)NC(C)(C)C)c2ccc(Cl)cc2)cc1 (stereo not given) | 121 | 146 | 140 | MRT [8]: 8.5 h; Cmax [9]: 1590 ng/mL; Activity [10]: 79.07%; Cmax [11]: 1390 ng/mL; CL/F [12]: 25 mL/min/kg; Vdss [13]: 12.8 L/kg; Tmax [14]: 4.98 min; clearance [15]: 10 mL/min/kg; AUC(0-t) [16]: 27200 ng·h/mL; bioavailability [17]: 34.9%; Vd [18]: 4.4 L/kg; Activity [19]: 49.1%; Activity [20]: 73.3%; inhibition in vivo at 50 mg/kg/day [21]: 70%; AUC(0-t) [22]: 7790 ng·h/mL; Ratio IC50 [5]: 7; Activity [23]: 56.17%; Activity [7]: Non-toxic; MRT [24]: 7.4 h; Tmax [25]: 1 h
1 | CC(C)(C)NC(=O)C(c1ccc(Br)cc1)N(CC(=O)NCCCN1CCOCC1)C(=O)c1cc2ccccc2[nH]1 (stereo not given) | >400 | > 400 | 147 | inhibition in vivo at 50 mg/kg/day [21]: 63.5%; Activity [7]: Non-toxic
1.5 | COc1ccc(CNC(=O)CN(C(=O)c2cc3ccccc3[nH]2)C(C(=O)NC(C)(C)C)c2ccc(Br)cc2)cc1 (stereo not given) | >266 | > 400 | 135 | 
8.8 | CC(C)(C)NC(=O)C(c1ccc(Cl)cc1)N(CC(=O)NCc1ccccc1)C(=O)c1cc2ccccc2[nH]1 (stereo not given) | 28 | 248 | 152 | 
0.6 | COc1ccc(CNC(=O)CN(C(=O)c2cc3ccccc3[nH]2)C(C(=O)NC(C)(C)C)c2ccc(OC)cc2)cc1 (stereo not given) | >666 | > 400 | 145 | inhibition in vivo at 50 mg/kg/day [21]: 63.4%; Ratio IC50 [5]: 14; Activity [7]: Non-toxic
3.1 | COc1ccc(CNC(=O)CN(C(=O)c2cc3ccccc3[nH]2)C(C(=O)NC(C)(C)CC(C)(C)C)c2ccc(Cl)cc2)cc1 (stereo not given) | >129 | > 400 | 51.2 | 
9.2 | COc1ccc(CNC(=O)CN(C(=O)c2cc3ccccc3[nH]2)C(C(=O)NC(C)(C)C)c2cc(OC)c(OC)c(OC)c2)cc1 (stereo not given) | 7 | 70.3 | 53.6 | 
 | Sodium stibo-gluconate |  |  |  | Ratio CC50/IC50 [26]: > 7; inhibition [27]: 86.9%

Compound | IC50 [4] [µM] | Ratio CC50/IC50 [1] | CC50 at 72 h [2] [µM] | CC50 at 72 h [3] [µM] | other results
CCCCCCCCCCCCCCCCOP(=O)([O-])OCC[N+](C)(C)C [MILTEFOSINE] | 8.4 | 6 |  | 14.3 | inhibition in vivo at 30 mg/kg [6]: 98.1%; Activity [7]: Non-toxic
